Values joined by “and” are separate entries in the source; they are usually repeats but may differ in a detail not shown here. Equal values may be shown once. Read-outs that look alike come from different tables or passages of the source.
Columns and labels:
[1] = type: in vivo, human
Procedure, shortened: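 Patients took oral ribociclib, 600 mg/day, for 8–21 days, with the last dose 4–8 h before surgery. Baseline blood was drawn before treatment and again within 1 h before surgery, then split into plasma and buffy coat. CSF was collected during surgery when feasible. Tumor core and infiltrating regions were located by stealth MRI and frozen. Total drug was measured by validated LC–MS/MS. Unbound drug equals fraction unbound × total.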

[2] = type: in vitro ADME, human
Procedure, shortened: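 Plasma and tumor homogenate came from patients dosed at ribociclib 600 mg/day for 8–21 days. Samples were collected 4–8 h after the last pre-surgical dose. Fraction unbound was determined by equilibrium dialysis across a 5-kDa cutoff regenerated cellulose membrane.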

[3] = Safety monitoring, adverse events graded by NCI CTCAE version 4.0; type: in vivo, human; conditions: for Cough / Creatinine increased / Edema, limbs / Gait disturbance / Generalized muscle weakness / Hyperglycemia / Musculoskeletal and connective tissue disorder—other: muscle pain / Nausea / Peripheral sensory neuropathy / Psychosis / Insomnia: count, prior to surgery and during treatment phase
Procedure, shortened: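 Participants with recurrent GBM took oral ribociclib, 600 mg once daily, for 8–21 days before resection. Rb-positive cases then continued on 21 days on and 7 days off per 28-day cycle. Throughout treatment, staff monitored complete blood counts, blood chemistry, 12-lead ECG, vital signs, Karnofsky status and physical exam. Adverse events were graded by NCI CTCAE v4.0 and assessed for expectedness and drug attribution.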

[4] = system: recurrent GBM; test: Disease progression; type: in vivo, human; conditions: for PFS from start of Ribociclib: 600 mg/day, 21-days-on, 7-days-off after surgery; for OS from second surgery: other regimens off-study after progression
Procedure, shortened: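 Patients with Rb-positive recurrent tumors continued oral ribociclib, 600 mg/day, 21 days on and 7 days off per 28-day cycle, until progression or unacceptable toxicity. Follow-up MRI, including perfusion and diffusion-weighted images, was done after every two cycles. Progression was judged by the Response Assessment in Neuro-Oncology (RANO) criteria.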

[5] = system: RbS807/811; test: Immunohistochemistry for phospho-Rb in paired tumor specimens; type: in vivo, human
[6] = system: Rb phosphorylation; conditions: cultured cells, in vitro; cited from earlier work
[7] = system: cell growth; conditions: suppression of cell growth in vitro; no reference given; cited from earlier work
[8] = cited from earlier work
[9] = system: Rb phosphorylation; conditions: 900 mg/day for 5 days before surgery, 12 patients; ref Tien et al. 37; cited from earlier work
[10] = system: cell proliferation; conditions: 900 mg/day for 5 days before surgery, 12 patients; ref Tien et al. 37; cited from earlier work
[11] = system: recurrent GBM; conditions: three of 17 patients with recurrent GBM; 150 mg or 200 mg twice daily; cited from earlier work
[12] = system: recurrent Rb-positive GBM; conditions: 22 patients, 125 mg/day, 21-days-on, 7-days-off; cited from earlier work
[13] = system: GBM cell proliferation; conditions: 7 days before surgery, 4 matched samples; ref Taylor et al. 34; cited from earlier work
[14] = enhancing tumor, subject RIBO-001, mean of specimens
[15] = enhancing tumor, subject RIBO-003, mean of specimens
[16] = mean across all specimens, 600 mg QD 8–21 days
[17] = mean ± SD, all tumor specimens of three subjects
[18] = mean ± SD, assuming tumor tissue density of 1.04 g/mL
[19] = non-enhancing tumor, subject RIBO-001, mean of specimens
[20] = tumor core, subject RIBO-002, mean of specimens
[21] = tumor core, subject RIBO-003, mean of specimens

CN(C)C(=O)c1cc2cnc(Nc3ccc(N4CCNCC4)cn3)nc2n1C1CCCC1 [ribociclib]
Mean unbound ribociclib concentration in CSF ([1]; 600 mg QD 8–21 days, one CSF sample): 0.632 µM and 0.63 µM | Ribociclib CSF concentration relative to the IC50 for inhibition of CDK4/6 ([1]; CSF): > fivefold | Total ribociclib (CSF ribociclib concentration) ([1]; CSF collected during surgery, subject RIBO-003, 600 mg QD, 14 days): 0.63 µM | Total drug tumor (mean concentration) [1, 14]: 17.97 nmol/g | Unbound drug tumor (mean concentration) [1, 14]: 0.79 nmol/g | Total drug tumor (mean concentration) ([1]; enhancing tumor, subject RIBO-002, mean of specimens): 24.73 nmol/g | Total drug tumor (mean concentration) [1, 15]: 29.99 nmol/g | Unbound drug tumor (mean concentration) [1, 15]: 1.29 nmol/g | Kp ([1]; human, CSF / unbound plasma, oral, 600 mg/day, CSF/unbound plasma concentration ratio, one patient, 0.63/0.49): 1.29 | Mean unbound ribociclib concentration in MRI-enhancing tumor [1, 16]: 1.242 nmol/g | Mean unbound ribociclib concentration in MRI-non-enhancing tumor [1, 16]: 0.484 nmol/g and 0.48 nmol/g | Mean unbound ribociclib concentration in tumor core [1, 16]: 1.526 nmol/g | Mean concentration of unbound ribociclib in MRI-enhancing tumor or core ([1]; mean across all subjects, reported herein, 600 mg/day): 1.33 nmol/g | Mean unbound ribociclib concentration in plasma ([1]; mean across participants, 600 mg QD 8–21 days): 0.337 µM | Tumor tissue concentration of total ribociclib [1, 17]: 23.42 ± 10.79 nmol/g | Tumor tissue concentration of unbound ribociclib [1, 17]: 1.24 ± 0.64 nmol/g | Tumor tissue concentration of total ribociclib [1, 18]: 24.36 ± 11.22 µM | Unbound ribociclib intra-tumor drug concentration [1, 18]: 1.29 ± 0.67 µM | Unbound concentration in non-enhancing tumor relative to the IC50 for inhibition of CDK4/6 ([1]; non-enhancing tumor): > fivefold | Total drug tumor (mean concentration) [1, 19]: 8.86 nmol/g | Unbound drug tumor (mean concentration) [1, 19]: 0.48 nmol/g | Total ribociclib ([1]; plasma, day of surgery, subject RIBO-001, 600 mg QD, 8 days before surgery): 3.65 µM | Total ribociclib ([1]; plasma, day of surgery, subject RIBO-002, 600 mg QD, 12 days before surgery): 1.26 µM | Total ribociclib ([1]; plasma, day of surgery, subject RIBO-003, 600 mg QD, 14 days before surgery): 5.44 µM | Total ribociclib ([1]; tumor core specimen, subject RIBO-001, 600 mg QD, 8 days, 4–8 h after last dose): 16.30 nmol/g | Total drug tumor (mean concentration) ([1]; tumor core, subject RIBO-001): 16.30 nmol/g | Unbound drug tumor (mean concentration) ([1]; tumor core, subject RIBO-001): 0.82 nmol/g | Total drug tumor (mean concentration) [1, 20]: 33.03 nmol/g | Unbound drug tumor (mean concentration) [1, 20]: 2.11 nmol/g | Total drug tumor (mean concentration) [1, 21]: 21.65 nmol/g | Unbound drug tumor (mean concentration) [1, 21]: 1.30 nmol/g | Fraction unbound ([2]; enhancing tumor specimens, subject RIBO-001): 3.9% | Fraction unbound ([2]; enhancing tumor specimens, subject RIBO-002): 6.4% and 5.8% and 5.4% | Fraction unbound ([2]; enhancing tumor specimens, subject RIBO-003): 4.1% and 4.3% | Fraction unbound ([2]; human, plasma, Fraction unbound, subject RIBO-001): 0.102 | Fraction unbound ([2]; human, plasma, Fraction unbound, subject RIBO-002): 0.119 | Fraction unbound ([2]; human, plasma, Fraction unbound, subject RIBO-003): 0.09 | Fraction unbound ([2]; non-enhancing tumor specimens, subject RIBO-001): 4.2% | Fraction unbound ([2]; tumor core specimens, subject RIBO-003): 6.3% | Grade of all observed adverse events ([3]; CTCAE v4.0, three participants, 600 mg/day): ≤ 2 grade | Cough ([3]; Grade 1): 1 | Creatinine increased ([3]; Grade 1): 0 | Edema, limbs ([3]; Grade 1): 1 | Gait disturbance ([3]; Grade 1): 0 | Generalized muscle weakness ([3]; Grade 1): 0 | Hyperglycemia ([3]; Grade 1): 0 | Musculoskeletal and connective tissue disorder—other: muscle pain ([3]; Grade 1): 1 | Nausea ([3]; Grade 1): 1 | Peripheral sensory neuropathy ([3]; Grade 1): 1 | Psychosis ([3]; Grade 1): 1 | Creatinine increased ([3]; Grade 2): 1 | Edema, limbs ([3]; Grade 2): 0 | Gait disturbance ([3]; Grade 2): 1 | Generalized muscle weakness ([3]; Grade 2): 1 | Hyperglycemia ([3]; Grade 2): 1 | Insomnia ([3]; Grade 2): 1 | Musculoskeletal and connective tissue disorder—other: muscle pain ([3]; Grade 2): 0 | Nausea ([3]; Grade 2): 0 | Peripheral sensory neuropathy ([3]; Grade 2): 0 | Cough ([3]; Total): 1 | Creatinine increased ([3]; Total): 1 | Edema, limbs ([3]; Total): 1 | Gait disturbance ([3]; Total): 1 | Generalized muscle weakness ([3]; Total): 1 | Hyperglycemia ([3]; Total): 1 | Insomnia ([3]; Total): 1 | Musculoskeletal and connective tissue disorder—other: muscle pain ([3]; Total): 1 | Nausea ([3]; Total): 1 | Peripheral sensory neuropathy ([3]; Total): 1 | Psychosis ([3]; Total): 1 | Serious adverse events ([3]; three participants, 600 mg/day): No participants experienced serious adverse events | Withdrawal from the study due to adverse events ([3]; three participants, 600 mg/day): No participants withdrew | Disease progression ([4]; all three participants, ribociclib monotherapy): all experienced early disease progression | PFS from start of Ribociclib ([4]; participant 001): 2 months | OS from second surgery ([4]; participant 001): 10 months | PFS from start of Ribociclib ([4]; participant 002): 5 months | OS from second surgery ([4]; participant 002): 19 months | PFS from start of Ribociclib ([4]; participant 003): 2 months | OS from second surgery ([4]; participant 003): 12 months | Inhibition of tumor tissue CDK4/6 activity (phospho-Rb IHC) or cell proliferation (Ki-67 IHC) ([5]; 600 mg/day monotherapy, archived vs post-ribociclib tumor tissue): did not consistently inhibit | Proportion of phospho-Rb-positive tumor cells and phospho-Rb histoscores, ribociclib-treated vs. baseline tumors ([5]; 8–21 days of ribociclib 600 mg/day, three subjects, Fig. S1A): Two of the three subjects showed a decrease | Ribociclib (total drug) sufficient to suppress Rb phosphorylation [6]: 200 nM | GI50 [7]: 276 nM | Mean unbound ribociclib fraction in plasma ([8]; CV = 17.6%): 12.7% | Mean unbound ribociclib fraction in tumor tissues ([8]; CV = 23%): 4.6% | Change in Rb phosphorylation, archived vs post-ribociclib tumor [9]: significant decrease | Change in cell proliferation, archived vs post-ribociclib tumor [10]: significant decrease

CCN1CCN(Cc2ccc(Nc3ncc(F)c(-c4cc(F)c5nc(C)n(C(C)C)c5c4)n3)nc2)CC1 [abemaciclib]
Best response: duration of stable disease [11]: ≥ 24 weeks

CC(=O)c1c(C)c2cnc(Nc3ccc(N4CCNCC4)cn3)nc2n(C2CCCC2)c1=O [palbociclib]
Median PFS [12]: 5.1 weeks | OS [12]: 15.4 weeks | Change in GBM cell proliferation by Ki-67 IHC [13]: did not produce significant changes | Tumor drug concentrations vs pharmacologically active level [13]: exceeded those felt to be pharmacologically active
